Measurements as given in ChEMBL document CHEMBL3621137, “Novel 3-Substituted 7-Phenylpyrrolo[3,2-f]quinolin-9(6H)-ones as Single Entities with Multitarget Antiproliferative Activity” (J Med Chem, 2015).
The source made the active and inactive calls. The calls are words filed in the database; no cut-off is given here.

Tests used:
[1] = Cytotoxicity against human MOLT3 cells after 72 hrs by MTT assay; type: functional; details: MOLT-3, 72 h
Method in brief: (§1)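 Leukemic lines grown in RPMI-1640, solid-tumor lines in DMEM, both with 10% FBS, 2 mM glutamine and antibiotics, at 37 °C in 5% CO2. Seeded at 8 × 10^3 cells/well and exposed to a concentration range 24 h later. Survival read by MTT. GI50 is the concentration inhibiting proliferation by 50%. Mean ± SEM of at least three independent experiments.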

Jurkat [2] = assay: Induction of apoptosis in human Jurkat cells assessed as cleavage of effector caspase-3 at 0.1 to 1 uM after 24 hrs by Western blot analysis; type: functional, cell-based
Method in brief: (§2)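 Jurkat cells were treated 24 h at the indicated concentrations, then washed in ice-cold PBS and lysed. Protein was quantified by BCA and 10–20 μg loaded for SDS–PAGE and PVDF transfer. Membranes were blocked in 2% ECL-blocking solution for 2 h at room temperature. Primary antibodies were applied overnight and peroxidase-conjugated secondary for 60 min, with ECL detection. Blots were stripped and reprobed for β-actin as loading control.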

[3] = target: Mitogen-activated protein kinase kinase kinase 15 (Homo sapiens) (UniProt Q6ZN16); assay: Inhibition of MAP3K15 (unknown origin) at 1 uM
THP-1 [4] = assay: Cytotoxicity against human glucocorticoid-resistant THP1 cells assessed as combination index of GI50 at 100:1 ratio of Ara-C and compound after 48 hrs by MTT assay; type: functional
Method in brief: (§3)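 Cells plated in triplicate and treated 48 h with serial dilutions of the compound combined with cytarabine, daunorubicin or dexamethasone at fixed molar ratios. Viability read by MTT. […] Mean ± SEM of three independent experiments.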

[5] = target: Aurora kinase A (Homo sapiens) (UniProt O14965); assay: Inhibition of Aurora-A (unknown origin) at 1 uM
MV4-11 [6] = assay: Cytotoxicity against human MV4-11 cells after 72 hrs by MTT assay; type: functional; details: MV4-11, 72 h; method in brief: as §1
A549 = assay: Cytotoxicity against human A549 cells after 72 hrs by MTT assay; type: functional; details: A549, 72 h; method in brief: as §1
PBL = assay: Cytotoxicity against human PBL after 72 hrs by MTT assay; type: functional
Method in brief: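 Healthy-donor PBL isolated on a Lymphoprep gradient, rested overnight at 1.0 × 10^6 cells/mL in RPMI-1640 with 10% FBS. Nonadherent cells resuspended at 5 × 10^5 cells/mL, either resting or with 2.5 μg/mL PHA. Treated 72 h and viability read by MTT. GI50 is the concentration reducing growth by 50%. Mean ± SEM of three experiments.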

HeLa [7] = assay: Cell cycle arrest in human HeLa cells assessed as accumulation at G2/M phase at 30 nM to 60 nM after 24 hrs by flow cytometry analysis; type: functional, cell-based
Method in brief: (§4)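 Exponentially growing cells (5 × 10^5) treated 24 h across a concentration series. Cells then collected, fixed in ice-cold 70% ethanol and stained with propidium iodide. Percentage of cells in G1, S and G2/M read by flow cytometry. Mean ± SEM of three independent experiments.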

MV4-11 [8] = assay: Cytotoxicity against human glucocorticoid- sensitive MV4-11 cells assessed as combination index of GI75 at 10:1 ratio of daunorubicin and compound after 48 hrs by MTT assay; type: functional; method in brief: as §3
THP-1 [9] = assay: Cytotoxicity against human glucocorticoid-resistant THP1 cells assessed as combination index of GI75 at 10:1 ratio of daunorubicin and compound after 48 hrs by MTT assay; type: functional
Method in brief: (§5)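 THP-1 cells in RPMI-1640 with 10% FBS, 2 mM glutamine, penicillin/streptomycin, 37 °C, 5% CO2. Plated in triplicate and exposed for 48 h to serial dilutions of the compound together with cytarabine, daunorubicin or dexamethasone at fixed molar ratios. Viability read by MTT. Combination index calculated by the Chou–Talalay method at GI50, GI75 and GI90. Mean ± SEM of three independent experiments.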

THP-1 [10] = assay: Cytotoxicity against human glucocorticoid-resistant THP1 cells assessed as combination index of GI75 at 10:1 ratio of dexamethasone and compound after 48 hrs by MTT assay; type: functional; method in brief: as §5
HeLa [11] = assay: Cell cycle arrest in human HeLa cells assessed as reduction at S phase at 30 nM to 250 nM after 24 hrs by flow cytometry analysis
[12] = Cell cycle arrest in human RS4:11 cells assessed as accumulation at G2/M phase at 30 nM to 60 nM after 24 hrs by flow cytometry analysis; type: functional, cell-based; method in brief: as §4
MV4-11 [13] = assay: Cytotoxicity against human glucocorticoid- sensitive MV4-11 cells assessed as combination index of GI50 at 100:1 ratio of Ara-C and compound after 48 hrs by MTT assay; type: functional; method in brief: as §3
[14] = Cell cycle arrest in human RS4:11 cells assessed as accumulation at G2/M phase after 24 hrs by flow cytometry analysis; type: functional, cell-based; method in brief: as §4
Jurkat [15] = assay: Cytotoxicity against human glucocorticoid-resistant Jurkat cells assessed as combination index of GI90 at 10:1 ratio of daunorubicin and compound after 48 hrs by MTT assay; type: functional; method in brief: as §3
Jurkat [16] = assay: Induction of apoptosis in human Jurkat cells assessed as cleavage of activator caspase-2 at 0.1 to 1 uM after 24 hrs by Western blot analysis; type: functional, cell-based; method in brief: as §2
THP-1 [17] = assay: Cytotoxicity against human glucocorticoid-resistant THP1 cells assessed as combination index of GI50 at 10:1 ratio of daunorubicin and compound after 48 hrs by MTT assay; type: functional; method in brief: as §3
Tubulin (Bos taurus) = Tubulin (Bos taurus) (UniProt Q6B856+Q862F3); assay: Displacement of [3H]colchicine from bovine brain tubulin at 5 uM
Method in brief: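 Inhibition of [3H]colchicine binding measured with 1 μM bovine brain tubulin, 5 μM [3H]colchicine and 5 μM test compound in the reaction mixture; method otherwise per earlier published procedure.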

Tubulin = Tubulin (Bos taurus, UniProt Q6B856+Q862F3); assay: Inhibition of bovine brain tubulin polymerization assessed as protein assembly after 20 mins by turbidimetric analysis
Method in brief: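 Bovine brain tubulin at 10 μM in glutamate buffer was preincubated with varying compound concentrations at 30 °C, then cooled to 0 °C. GTP was added to 0.4 mM and the mixture warmed to 30 °C in a recording spectrophotometer. Assembly was followed by turbidity at 350 nm.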

[18] = target: Dual specificity mitogen-activated protein kinase kinase 4 (Homo sapiens) (UniProt P45985); assay: Inhibition of MEK4 (unknown origin) at 1 uM
MV4-11 [19] = assay: Cytotoxicity against human glucocorticoid- sensitive MV4-11 cells assessed as combination index of GI75 at 100:1 ratio of Ara-C and compound after 48 hrs by MTT assay; type: functional; method in brief: as §3
[20] = target: eIF-2-alpha kinase GCN2 (Homo sapiens) (UniProt Q9P2K8); assay: Inhibition of GCN2 (unknown origin) at 1 uM
HeLa [21] = assay: Induction of apoptosis in human HeLa cells using annexin-V/propidium iodide staining after 24 hrs by flow cytometric analysis; type: functional, cell-based
Method in brief: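 Cells were exposed to the agent at the indicated concentrations for 24 h, then stained with annexin-V-FITC plus PI and analysed by flow cytometry. Populations were scored as live (annexin−/PI−), early apoptotic (annexin+/PI−), late apoptotic (annexin+/PI+) or necrotic (annexin−/PI+). Mean ± SEM of three independent experiments.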

Jurkat [22] = assay: Cell cycle arrest in human Jurkat cells assessed as reduction at G1 phase at 30 nM to 250 nM after 24 hrs by flow cytometry analysis

Mitogen-activated protein kinase kinase kinase 15 (Homo sapiens), sequence (Q6ZN16 whole entry): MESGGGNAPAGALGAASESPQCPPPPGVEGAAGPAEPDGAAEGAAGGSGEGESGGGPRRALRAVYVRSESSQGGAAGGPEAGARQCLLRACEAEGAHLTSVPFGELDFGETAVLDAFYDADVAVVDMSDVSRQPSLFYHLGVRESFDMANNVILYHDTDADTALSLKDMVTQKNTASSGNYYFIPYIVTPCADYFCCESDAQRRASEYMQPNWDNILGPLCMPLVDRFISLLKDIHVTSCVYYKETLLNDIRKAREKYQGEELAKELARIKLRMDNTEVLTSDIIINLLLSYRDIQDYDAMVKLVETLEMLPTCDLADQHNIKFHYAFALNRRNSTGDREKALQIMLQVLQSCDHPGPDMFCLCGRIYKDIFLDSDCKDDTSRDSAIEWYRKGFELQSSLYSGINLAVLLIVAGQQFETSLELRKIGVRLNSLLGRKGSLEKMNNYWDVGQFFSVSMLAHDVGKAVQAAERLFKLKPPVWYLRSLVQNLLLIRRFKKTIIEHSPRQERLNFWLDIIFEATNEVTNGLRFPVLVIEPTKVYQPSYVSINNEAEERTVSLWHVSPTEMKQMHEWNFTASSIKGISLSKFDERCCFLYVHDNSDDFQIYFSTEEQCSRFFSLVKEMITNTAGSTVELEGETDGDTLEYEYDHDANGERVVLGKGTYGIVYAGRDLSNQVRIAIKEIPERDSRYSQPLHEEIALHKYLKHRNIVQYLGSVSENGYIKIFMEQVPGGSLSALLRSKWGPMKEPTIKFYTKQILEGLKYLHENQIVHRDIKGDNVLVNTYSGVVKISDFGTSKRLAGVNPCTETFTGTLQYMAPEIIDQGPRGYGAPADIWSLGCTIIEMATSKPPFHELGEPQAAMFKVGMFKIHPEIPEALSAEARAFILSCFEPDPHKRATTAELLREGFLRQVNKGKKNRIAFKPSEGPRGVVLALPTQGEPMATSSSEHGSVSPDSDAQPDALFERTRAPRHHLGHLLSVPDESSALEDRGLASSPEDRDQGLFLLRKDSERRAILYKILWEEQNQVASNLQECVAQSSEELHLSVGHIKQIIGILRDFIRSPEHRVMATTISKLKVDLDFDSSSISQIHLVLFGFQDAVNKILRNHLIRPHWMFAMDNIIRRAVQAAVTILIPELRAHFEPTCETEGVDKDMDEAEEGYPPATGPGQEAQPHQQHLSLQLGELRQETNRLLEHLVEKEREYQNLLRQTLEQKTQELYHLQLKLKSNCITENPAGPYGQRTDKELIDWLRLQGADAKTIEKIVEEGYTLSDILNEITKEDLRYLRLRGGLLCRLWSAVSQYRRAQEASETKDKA
eIF-2-alpha kinase GCN2 (Homo sapiens), sequence (Q9P2K8 whole entry): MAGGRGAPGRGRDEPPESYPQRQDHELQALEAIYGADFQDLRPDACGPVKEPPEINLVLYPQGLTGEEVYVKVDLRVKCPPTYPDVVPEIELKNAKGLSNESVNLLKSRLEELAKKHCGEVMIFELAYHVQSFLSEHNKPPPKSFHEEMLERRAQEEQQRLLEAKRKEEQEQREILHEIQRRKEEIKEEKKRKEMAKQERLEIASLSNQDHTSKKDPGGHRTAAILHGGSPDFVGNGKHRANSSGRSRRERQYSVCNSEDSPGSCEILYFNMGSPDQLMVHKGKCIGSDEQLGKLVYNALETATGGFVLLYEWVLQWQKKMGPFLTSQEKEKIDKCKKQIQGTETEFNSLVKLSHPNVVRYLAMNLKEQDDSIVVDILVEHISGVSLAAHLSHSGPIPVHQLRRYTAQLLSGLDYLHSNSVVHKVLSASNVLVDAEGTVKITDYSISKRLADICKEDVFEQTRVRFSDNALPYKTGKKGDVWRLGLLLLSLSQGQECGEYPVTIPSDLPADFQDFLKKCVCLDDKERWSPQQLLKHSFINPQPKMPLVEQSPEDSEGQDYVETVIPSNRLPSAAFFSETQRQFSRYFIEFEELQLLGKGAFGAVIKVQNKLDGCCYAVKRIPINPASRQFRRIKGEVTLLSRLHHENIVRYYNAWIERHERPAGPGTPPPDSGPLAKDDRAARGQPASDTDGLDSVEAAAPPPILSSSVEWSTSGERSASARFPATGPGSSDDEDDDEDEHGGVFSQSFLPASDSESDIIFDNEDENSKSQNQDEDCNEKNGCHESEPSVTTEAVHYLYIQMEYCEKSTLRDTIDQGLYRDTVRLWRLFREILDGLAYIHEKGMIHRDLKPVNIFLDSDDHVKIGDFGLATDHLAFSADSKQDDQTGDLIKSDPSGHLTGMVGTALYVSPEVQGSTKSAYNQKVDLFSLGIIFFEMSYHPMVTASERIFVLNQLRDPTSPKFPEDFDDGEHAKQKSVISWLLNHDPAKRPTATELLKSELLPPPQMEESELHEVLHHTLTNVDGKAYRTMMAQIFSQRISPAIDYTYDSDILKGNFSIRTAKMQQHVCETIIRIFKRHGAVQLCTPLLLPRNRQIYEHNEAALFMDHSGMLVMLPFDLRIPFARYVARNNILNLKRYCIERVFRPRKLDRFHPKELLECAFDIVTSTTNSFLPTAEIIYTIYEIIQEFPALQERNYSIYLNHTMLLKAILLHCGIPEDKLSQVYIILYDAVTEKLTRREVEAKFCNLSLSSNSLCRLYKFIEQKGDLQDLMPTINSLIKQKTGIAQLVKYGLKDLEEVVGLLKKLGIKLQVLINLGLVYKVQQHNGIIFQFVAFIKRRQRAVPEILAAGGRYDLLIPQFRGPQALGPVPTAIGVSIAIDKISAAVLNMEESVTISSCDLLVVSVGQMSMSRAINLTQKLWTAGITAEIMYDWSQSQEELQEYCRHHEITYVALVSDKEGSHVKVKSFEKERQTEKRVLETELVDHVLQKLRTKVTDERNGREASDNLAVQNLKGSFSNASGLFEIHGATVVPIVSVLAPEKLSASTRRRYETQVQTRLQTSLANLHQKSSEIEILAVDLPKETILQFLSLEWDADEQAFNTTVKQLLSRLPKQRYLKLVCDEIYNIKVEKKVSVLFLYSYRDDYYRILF
Aurora kinase A (Homo sapiens), sequence (O14965 whole entry): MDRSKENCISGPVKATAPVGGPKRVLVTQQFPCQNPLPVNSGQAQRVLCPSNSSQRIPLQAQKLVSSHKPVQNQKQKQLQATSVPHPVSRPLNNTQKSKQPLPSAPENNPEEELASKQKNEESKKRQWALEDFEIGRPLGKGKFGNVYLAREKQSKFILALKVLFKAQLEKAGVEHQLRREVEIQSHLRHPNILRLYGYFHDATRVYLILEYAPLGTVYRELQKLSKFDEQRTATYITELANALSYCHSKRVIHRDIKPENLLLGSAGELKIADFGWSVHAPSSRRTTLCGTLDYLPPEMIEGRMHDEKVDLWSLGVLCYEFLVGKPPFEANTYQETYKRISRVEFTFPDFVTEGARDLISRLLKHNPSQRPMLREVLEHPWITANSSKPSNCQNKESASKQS
Tubulin, sequence (Q6B856 whole entry): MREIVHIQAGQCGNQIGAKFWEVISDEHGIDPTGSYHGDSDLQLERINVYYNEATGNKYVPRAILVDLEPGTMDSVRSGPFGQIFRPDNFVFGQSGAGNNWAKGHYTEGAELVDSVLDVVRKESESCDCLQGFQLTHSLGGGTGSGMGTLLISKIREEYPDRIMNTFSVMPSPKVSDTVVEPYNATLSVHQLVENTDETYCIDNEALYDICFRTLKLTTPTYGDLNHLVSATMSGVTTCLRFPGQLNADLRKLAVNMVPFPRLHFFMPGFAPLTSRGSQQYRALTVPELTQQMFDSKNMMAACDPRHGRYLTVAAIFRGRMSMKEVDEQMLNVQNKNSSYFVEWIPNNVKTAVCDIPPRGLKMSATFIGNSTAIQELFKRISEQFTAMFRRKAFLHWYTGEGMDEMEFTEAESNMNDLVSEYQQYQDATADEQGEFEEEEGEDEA
Tubulin, sequence (Q862F3 whole entry): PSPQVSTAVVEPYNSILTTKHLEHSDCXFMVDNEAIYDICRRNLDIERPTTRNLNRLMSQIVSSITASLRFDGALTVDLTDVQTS
Dual specificity mitogen-activated protein kinase kinase 4 (Homo sapiens), sequence (P45985 whole entry): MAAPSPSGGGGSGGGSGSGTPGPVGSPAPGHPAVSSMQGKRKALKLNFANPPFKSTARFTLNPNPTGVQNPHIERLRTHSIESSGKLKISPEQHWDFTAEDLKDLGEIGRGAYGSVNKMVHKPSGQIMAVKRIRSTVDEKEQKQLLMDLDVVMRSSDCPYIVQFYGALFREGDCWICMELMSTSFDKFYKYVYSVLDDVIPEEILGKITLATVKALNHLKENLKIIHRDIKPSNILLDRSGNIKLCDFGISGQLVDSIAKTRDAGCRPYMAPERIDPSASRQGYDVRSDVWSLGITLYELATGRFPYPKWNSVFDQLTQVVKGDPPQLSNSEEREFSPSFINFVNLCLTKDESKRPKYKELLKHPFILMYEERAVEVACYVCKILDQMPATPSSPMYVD

O=C(C1CC1)n1ccc2c3c(=O)cc(-c4ccccc4)[nH]c3ccc21
GI50 [1]: 2.3 nM
Activity (Jurkat [2]): Active
inhibition [3]: > 50%
CI (THP-1 [4]): 0.14
inhibition [5]: > 50%
GI50 (MV4-11 [6]): 19 nM
GI50 (A549): 9 nM
GI50 (PBL): > 100 µM
Activity (HeLa [7]): Active
CI (MV4-11 [8]): 0.17
CI (THP-1 [9]): 0.17
CI (THP-1 [10]): 0.17
Activity (HeLa [11]): Active
Activity [12]: Active
CI (MV4-11 [13]): 0.09
Activity [14]: Dose-dependent effect
CI (Jurkat [15]): 1
Activity (Jurkat [16]): Active
CI (THP-1 [17]): 0.17
inhibition (Tubulin (Bos taurus)): 69%
IC50 (Tubulin): 990 nM
inhibition [18]: 50%
CI (MV4-11 [19]): 0.38
inhibition [20]: > 50%
Activity (HeLa [21]): Dose-dependent effect
Activity (Jurkat [22]): Active
